Data as given in publication PMC7363052 (Journal of hepatology, 2020).

Assays:
[1] = Serum ALT and AST in CCl4-treated mice; type: in vivo, mouse; conditions: CCl4 0.2 mL/kg i.p. twice per week, 6 weeks (mild), mean ± SEM
TGF-β1 = experiment: Hepatic TGF-β1 mRNA by RT-PCR in CCl4-treated mice; type: in vivo, mouse; conditions: compared to control
How it was run: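 Male CD1 mice, 10 weeks old, given CCl4 at 0.2 mL/kg (1:5 in olive oil) i.p. twice weekly; controls received olive oil only. Hepatic TGF-β1 mRNA was measured by RT-PCR and expressed as relative mRNA level by the ΔΔCT method. Values are mean ± SEM, n = 3–6, compared by one-way ANOVA with Tukey's post hoc test.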

integrin αvβ3 [2] = target: integrin αvβ3 (Homo sapiens, UniProt P05106+P06756); type: binding; conditions: advanced fibrosis human liver frozen sections, immunofluorescence
integrin αvβ3 (Homo sapiens, UniProt P05106+P06756), sequence (P06756 31-889 limits assumed): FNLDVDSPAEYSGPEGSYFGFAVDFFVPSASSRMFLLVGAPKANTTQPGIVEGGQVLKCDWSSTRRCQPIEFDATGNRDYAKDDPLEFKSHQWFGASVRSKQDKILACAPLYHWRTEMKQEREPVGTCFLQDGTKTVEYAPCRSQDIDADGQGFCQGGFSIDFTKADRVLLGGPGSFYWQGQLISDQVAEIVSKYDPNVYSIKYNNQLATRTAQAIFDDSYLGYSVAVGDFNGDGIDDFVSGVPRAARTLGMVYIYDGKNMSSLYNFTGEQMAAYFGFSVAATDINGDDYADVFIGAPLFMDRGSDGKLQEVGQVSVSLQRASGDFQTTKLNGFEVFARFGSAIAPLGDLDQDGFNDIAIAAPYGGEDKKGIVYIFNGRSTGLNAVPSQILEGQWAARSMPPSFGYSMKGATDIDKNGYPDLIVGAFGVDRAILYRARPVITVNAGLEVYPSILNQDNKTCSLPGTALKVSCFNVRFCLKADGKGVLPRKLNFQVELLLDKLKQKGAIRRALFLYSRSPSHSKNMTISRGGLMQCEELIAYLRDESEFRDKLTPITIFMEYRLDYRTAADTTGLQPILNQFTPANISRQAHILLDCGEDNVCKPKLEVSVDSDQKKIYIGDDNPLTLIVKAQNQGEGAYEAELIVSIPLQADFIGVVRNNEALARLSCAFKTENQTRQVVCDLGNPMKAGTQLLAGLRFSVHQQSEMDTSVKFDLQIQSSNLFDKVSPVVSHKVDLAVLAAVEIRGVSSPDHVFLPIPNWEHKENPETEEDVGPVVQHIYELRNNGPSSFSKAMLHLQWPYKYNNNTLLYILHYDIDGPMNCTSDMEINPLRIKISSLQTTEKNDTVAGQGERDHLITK
integrin αvβ3 (Homo sapiens, UniProt P05106+P06756), sequence (P06756 891-1048 partner limits assumed): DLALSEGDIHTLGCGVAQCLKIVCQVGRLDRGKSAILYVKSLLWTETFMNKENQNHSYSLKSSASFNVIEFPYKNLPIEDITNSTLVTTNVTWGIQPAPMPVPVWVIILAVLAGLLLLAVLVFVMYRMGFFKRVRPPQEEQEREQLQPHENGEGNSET
integrin αvβ3 (Homo sapiens, UniProt P05106+P06756), sequence (P05106 27-788): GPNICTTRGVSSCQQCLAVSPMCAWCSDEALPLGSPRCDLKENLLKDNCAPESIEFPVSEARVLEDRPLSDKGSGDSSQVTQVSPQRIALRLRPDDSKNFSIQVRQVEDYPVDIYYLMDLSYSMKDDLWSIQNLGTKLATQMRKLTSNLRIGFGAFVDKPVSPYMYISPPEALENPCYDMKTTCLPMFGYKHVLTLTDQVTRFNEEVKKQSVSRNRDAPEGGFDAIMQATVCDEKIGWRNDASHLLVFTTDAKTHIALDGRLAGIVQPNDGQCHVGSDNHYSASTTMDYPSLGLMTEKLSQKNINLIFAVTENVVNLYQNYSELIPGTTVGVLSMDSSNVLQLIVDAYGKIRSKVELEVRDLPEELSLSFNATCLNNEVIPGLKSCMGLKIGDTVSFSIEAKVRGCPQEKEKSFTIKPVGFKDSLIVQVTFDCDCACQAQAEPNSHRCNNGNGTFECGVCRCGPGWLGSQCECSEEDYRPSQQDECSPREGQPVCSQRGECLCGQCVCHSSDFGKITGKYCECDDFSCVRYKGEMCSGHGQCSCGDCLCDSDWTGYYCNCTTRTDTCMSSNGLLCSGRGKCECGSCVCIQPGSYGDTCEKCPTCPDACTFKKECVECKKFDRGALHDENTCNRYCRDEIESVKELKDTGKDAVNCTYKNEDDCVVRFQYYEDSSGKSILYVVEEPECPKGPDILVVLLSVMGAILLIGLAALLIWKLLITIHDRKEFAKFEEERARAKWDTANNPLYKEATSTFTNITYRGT
How it was run: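 Snap-frozen liver sections came from patients with staged fibrosis (F1–F3, n=3 each) and from normal livers. Advanced-fibrosis sections were stained with a FITC-labelled PEG4-linked dimeric cyclic RGD peptide probe (green), plus CD68 or α-SMA (red). Co-localization was read by fluorescence microscopy at original magnification 100X.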

integrin αvβ3 [3] = target: T1, integrin αvβ3 (Mus musculus, UniProt O54890+P43406); type: binding; conditions: frozen fibrotic liver sections, severe CCl4 and BDL models, immunofluorescence
T1 sequence (P43406 31-885 limits assumed): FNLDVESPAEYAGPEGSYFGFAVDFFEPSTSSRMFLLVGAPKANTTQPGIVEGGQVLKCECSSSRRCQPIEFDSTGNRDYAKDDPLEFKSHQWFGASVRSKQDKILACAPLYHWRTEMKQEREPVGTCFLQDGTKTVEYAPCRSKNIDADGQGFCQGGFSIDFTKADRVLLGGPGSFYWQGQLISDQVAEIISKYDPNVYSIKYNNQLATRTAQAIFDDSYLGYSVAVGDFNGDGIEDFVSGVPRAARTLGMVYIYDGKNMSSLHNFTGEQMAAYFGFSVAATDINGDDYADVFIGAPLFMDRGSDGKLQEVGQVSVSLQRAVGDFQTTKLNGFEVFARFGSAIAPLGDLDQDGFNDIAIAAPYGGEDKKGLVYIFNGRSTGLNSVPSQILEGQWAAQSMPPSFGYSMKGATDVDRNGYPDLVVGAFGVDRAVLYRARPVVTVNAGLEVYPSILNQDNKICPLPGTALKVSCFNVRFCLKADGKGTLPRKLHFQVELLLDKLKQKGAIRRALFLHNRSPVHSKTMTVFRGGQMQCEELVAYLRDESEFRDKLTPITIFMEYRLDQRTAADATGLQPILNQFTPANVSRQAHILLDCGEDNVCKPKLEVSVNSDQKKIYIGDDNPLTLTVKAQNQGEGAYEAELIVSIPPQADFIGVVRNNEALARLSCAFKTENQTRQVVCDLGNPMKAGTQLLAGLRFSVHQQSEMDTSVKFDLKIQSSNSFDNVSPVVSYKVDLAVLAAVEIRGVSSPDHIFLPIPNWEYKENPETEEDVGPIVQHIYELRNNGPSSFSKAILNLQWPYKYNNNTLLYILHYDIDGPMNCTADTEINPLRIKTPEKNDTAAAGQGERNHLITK
T1 sequence (P43406 887-1044 partner limits assumed): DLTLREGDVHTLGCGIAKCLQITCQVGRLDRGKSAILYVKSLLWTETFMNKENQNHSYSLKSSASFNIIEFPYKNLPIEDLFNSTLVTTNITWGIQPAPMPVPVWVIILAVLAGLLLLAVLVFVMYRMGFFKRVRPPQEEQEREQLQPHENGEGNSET
T1 sequence (O54890 26-787): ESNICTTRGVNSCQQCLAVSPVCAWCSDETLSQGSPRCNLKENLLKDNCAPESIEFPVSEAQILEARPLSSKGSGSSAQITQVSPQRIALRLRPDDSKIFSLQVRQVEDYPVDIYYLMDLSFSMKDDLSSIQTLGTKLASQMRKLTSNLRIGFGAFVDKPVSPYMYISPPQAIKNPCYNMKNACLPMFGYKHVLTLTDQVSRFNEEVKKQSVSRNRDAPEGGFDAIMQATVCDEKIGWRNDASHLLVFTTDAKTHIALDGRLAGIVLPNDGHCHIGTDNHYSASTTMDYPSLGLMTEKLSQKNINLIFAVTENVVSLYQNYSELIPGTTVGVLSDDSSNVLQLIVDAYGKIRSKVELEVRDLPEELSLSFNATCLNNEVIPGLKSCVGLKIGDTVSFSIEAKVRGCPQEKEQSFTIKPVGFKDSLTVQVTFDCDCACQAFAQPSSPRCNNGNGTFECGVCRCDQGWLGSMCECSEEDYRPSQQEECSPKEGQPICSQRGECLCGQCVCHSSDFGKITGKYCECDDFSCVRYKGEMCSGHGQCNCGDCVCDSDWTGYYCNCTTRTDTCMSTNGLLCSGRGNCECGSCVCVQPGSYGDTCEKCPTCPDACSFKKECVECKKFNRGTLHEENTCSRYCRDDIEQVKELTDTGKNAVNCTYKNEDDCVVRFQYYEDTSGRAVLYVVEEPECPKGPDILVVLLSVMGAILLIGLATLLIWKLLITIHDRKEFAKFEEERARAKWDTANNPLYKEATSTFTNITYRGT
How it was run: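 Liver fibrosis was induced in 10-week-old male CD1 mice with CCl4, 0.2 mL/kg as 1:5 CCl4:olive oil, i.p. twice weekly for up to 12 weeks. Other mice had the common bile duct transected via midline laparotomy and were killed after 3 weeks. Frozen liver sections were co-stained with a FITC-labelled dimeric RGD peptide probe and α-SMA and CD68 antibodies to assess co-localization.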

## ClC(Cl)(Cl)Cl [CCl4, carbon-tetrachloride]
[1]; sham 20.66±1.383
  serum ALT: 96.22±18.5
[1]; sham 76.24±6.128
  serum AST: 125.7±9.82
TGF-β1; 6 weeks of CCl4 treatment
  hepatic TGF-β1 mRNA level increase: 2 fold
TGF-β1; 12 weeks of CCl4 treatment
  hepatic TGF-β1 mRNA level increase: 8 fold

## FITC-E(PEG4-RGDfK)2 [FITC-RGD2]
Integrin αvβ3 [2]
  co-localization with CD68: low co-localization
  co-localization with α-SMA: high co-localization
Integrin αvβ3 [3]
  co-localization with CD68: little co-localization
  co-localization with α-SMA: high co-localization
